Results from ChEMBL document CHEMBL1129588, “Development of potent thrombin receptor antagonist peptides” (J Med Chem, 1996).
pEC50, pIC50: −log10 of the molar value. Non-standard residues stand in square brackets, D forms with d. Residues, ends and D or L forms follow the SMILES beside them. *: point of attachment. Phe(4-guanidino) = N=C(N)Nc1ccc(C[C@H](N)C(=O)O)cc1; Phe(4-F) = N[C@@H](Cc1ccc(F)cc1)C(=O)O; Thiophene3carbonyl = O=C(c1ccsc1)*; Tic = O=C(O)[C@@H]1Cc2ccccc2CN1; Thz = O=C(O)[C@@H]1CSCN1; X1 = O=C(c1ccoc1)*

Experiments:
[1] = target: T1, Proteinase-activated receptor 1 (Homo sapiens, UniProt P25116)
T1 sequence (P25116 whole entry): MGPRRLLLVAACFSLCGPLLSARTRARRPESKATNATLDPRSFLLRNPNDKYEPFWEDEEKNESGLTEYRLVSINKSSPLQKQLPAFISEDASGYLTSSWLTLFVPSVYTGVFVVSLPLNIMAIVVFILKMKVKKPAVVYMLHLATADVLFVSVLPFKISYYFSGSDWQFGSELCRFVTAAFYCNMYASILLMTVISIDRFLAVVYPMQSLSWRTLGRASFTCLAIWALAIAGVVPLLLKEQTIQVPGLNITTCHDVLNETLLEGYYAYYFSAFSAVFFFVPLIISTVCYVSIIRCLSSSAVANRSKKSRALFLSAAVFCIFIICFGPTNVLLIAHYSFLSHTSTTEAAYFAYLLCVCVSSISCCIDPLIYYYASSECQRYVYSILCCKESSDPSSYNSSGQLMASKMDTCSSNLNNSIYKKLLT

[2] = target: T1, Proteinase-activated receptor 1; assay: Concentration of compound required to inhibit agonist ([…], at 3 uM) induced platelet aggregation by 50%; PA=not experimentally achieved; assay type: functional
Procedure, shortened: (§1)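 Gel-filtered human platelets in a microtiter turbidity aggregation assay, preincubated with test peptide and then stimulated with SFLLRNP-NH₂ at 3 μM. […] N is the number of determinations.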

[3] = Concentration to stimulate human platelet aggregation; assay type: functional
Procedure, shortened: (§2)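 Peptides were added alone to gel-filtered human platelets, and aggregation was read by microtiter turbidity. EC₅₀ is the concentration stimulating 50% of maximum aggregation. N is the number of determinations. A peptide is called a partial agonist where maximum aggregation was not reached experimentally.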

[4] = target: T1, Proteinase-activated receptor 1; assay: Effective concentration of compound for stimulation of 50% maximum platelet aggregation; PA=not experimentally achieved; assay type: functional
Procedure, shortened: as §2

[5] = target: T1, Proteinase-activated receptor 1; assay: Concentration of compound required to inhibit agonist ([…], at 3 uM) induced platelet aggregation by 50%;PA=not experimentally achieved; assay type: functional
Procedure, shortened: as §1

SMILES | pIC50 [1] | pEC50 [3] | further results
C/C=C/C=C/CC(=O)N(C(C)=O)[C@@H](Cc1ccc(F)cc1)C(=O)N[C@@H](Cc1ccc(NC(=N)N)cc1)C(=O)N[C@@H](CC(C)C)C(=O)N[C@@H](CCCN=C(N)N)C(N)=O | 7.62 |  | IC50 [2]: Not Active
CC(C)C[C@H](NC(=O)[C@H](Cc1ccc(F)cc1)NC(=O)[C@H](Cc1ccc(F)cc1)NC(=O)[C@@H](N)CO)C(=O)N[C@@H](CCCN=C(N)N)C(N)=O (H-S[Phe(4-F)][Phe(4-F)]LR-NH2) |  | 7.00 | 
CC(C)C[C@H](NC(=O)[C@H](Cc1ccc(NC(=N)N)cc1)NC(=O)[C@H](Cc1ccc(F)cc1)NC(=O)[C@@H](N)CO)C(=O)N[C@@H](CCCN=C(N)N)C(N)=O (H-S[Phe(4-F)][Phe(4-guanidino)]LR-NH2) |  | 7.40 | 
CC(C)C[C@H](NC(=O)[C@@H]1Cc2ccccc2CN1C(=O)[C@H](Cc1ccc(F)cc1)NC(=O)[C@@H](N)CO)C(=O)N[C@@H](CCCN=C(N)N)C(N)=O (H-S[Phe(4-F)][Tic]LR-NH2) |  | 6.33 | 
CC(C)C[C@H](NC(=O)[C@H](CC(C)C)NC(=O)[C@H](Cc1ccccc1)NC(=O)[C@@H]1CSCN1)C(=O)N[C@@H](CCCN=C(N)N)C(N)=O (H-[Thz]FLLR-NH2) |  | 4.34 | 
CC(C)C[C@H](NC(=O)[C@H](Cc1ccc(NC(=N)N)cc1)NC(=O)[C@H](Cc1ccc(F)cc1)NC(=O)c1ccsc1)C(=O)N[C@@H](CCCN=C(N)N)C(N)=O (Thiophene3carbonyl-[Phe(4-F)][Phe(4-guanidino)]LR-NH2) | 7.62 |  | EC50 [4]: Not Active
CC(C)C[C@H](NC(=O)[C@H](Cc1ccc(NC(=N)N)cc1)NC(=O)[C@H](Cc1ccc(F)cc1)NC(=O)c1ccoc1)C(=O)N[C@@H](CCCN=C(N)N)C(N)=O (X1-[Phe(4-F)][Phe(4-guanidino)]LR-NH2) | 7.54 |  | EC50 [5]: Not Active
